Sampled rows, rich in hits. Any-hit rate of the full collection: about 8.2%.
M1 agonist = agonists of M1 muscarinic receptor; CHO-M1 cells, Fluo-4 calcium fluorescence, agonist mode; stronger effect = higher value; B-score at 10 µM; 64,000 tested, 3% active; AID 626;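 active means fluorescence rise, raw or as B-score row- and column-corrected plate score, outside the 99.7% band of its plate's samples, either direction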
M1 antag = M1 muscarinic receptor (rat) antagonism. P08482. CHO-M1 cells, Fluo-4 calcium, ACh EC80 antagonist mode; stronger effect = lower value. B-score at 10 µM. 64,000 tested, 3.4% active. AID 628;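 active means calcium fluorescence response, raw or row-and-column corrected B-score, differing from the plate sample mean either way at a set confidence level, mostly lower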
D1 mod = allosteric modulators of human D1 dopamine receptor | P21728 | HEK293 D1, CRE-luciferase, dopamine EC30 potentiation; actives deviate in either direction | B-score at 10 µM | 58,000 tested, 5.9% active | AID 641;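 active means luminescence count or its row- and column-corrected plate score outside the 99.7% band of the plate's sample wells, on either side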
RORA act = RORA (human) activation; CHO-K1 Gal4-RORA LBD luciferase reporter, luminescence; percent increase over mock-subtracted basal signal; P35398; AID 560; 65,000 tested, 1.5% active; activation, % at 10 µM;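 active means activation above the mean of all tested compounds plus 3 SD, cut at about 49% in these data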;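 further: 0% = DMSO-treated RORA cells and 100% = added signal equal to DMSO minus mock-transfected cells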
HePTP inhibitor = human HePTP phosphatase inhibition. 110,000 tested, 0.64% active. P35236. inhibition, % at 20 µM. recombinant HePTP phosphatase activity, OD absorbance; in the data active means inhibition above about 50%;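 further: plate controls were vehicle for no effect and reference inhibitor for full effect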
SF-1 act = SF-1 (human) activation. Q13285. CHO-K1 Gal4-SF-1 LBD luciferase reporter; % increase over DMSO SF-1-specific signal. activation, % at 10 µM. 65,000 tested, 1.9% active. AID 522;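 active means activation above the mean activation of all tested compounds plus 3 SD, cut at about 50% in these data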
Target sequence (Q13285 whole entry, looked up, the tested form may be a part): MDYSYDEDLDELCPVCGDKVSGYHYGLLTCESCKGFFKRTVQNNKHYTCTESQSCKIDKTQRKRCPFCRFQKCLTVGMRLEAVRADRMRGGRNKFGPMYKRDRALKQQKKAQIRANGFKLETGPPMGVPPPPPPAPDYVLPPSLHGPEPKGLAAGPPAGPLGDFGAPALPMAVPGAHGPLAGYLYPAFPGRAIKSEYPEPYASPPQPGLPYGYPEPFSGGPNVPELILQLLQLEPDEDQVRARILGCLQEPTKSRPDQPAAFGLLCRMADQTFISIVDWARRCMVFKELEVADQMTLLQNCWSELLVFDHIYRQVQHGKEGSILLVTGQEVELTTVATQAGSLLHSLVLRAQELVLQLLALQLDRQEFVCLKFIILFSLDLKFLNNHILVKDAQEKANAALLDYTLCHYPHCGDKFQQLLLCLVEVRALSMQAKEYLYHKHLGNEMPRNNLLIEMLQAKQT
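Material: Transient Gal4-SF-1 LBD reporter, CHO-K1 | Input: 4,000 cells/well | Dosing: One dose, 10 µM compound, 1% DMSO | Incubation: 20 h compound treatment, 37 °C | Detection: SteadyLite luciferase luminescence | Evaluation: Percent activation relative to DMSO median and mock-transfected background | Benchmarks: DMSO-treated SF-1-transfected cells as negative, DMSO-treated mock-transfected cells lacking SF-1 as background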
* = called active by the depositor; ! = repeats disagree.

`CCn1c(NCc2ccccn2)nc2c1c(=O)n(C)c(=O)n2C` gave M1 agonist -0.22, M1 antag -0.11, D1 mod 0.28, RORA act 2, HePTP inhibitor 3 and SF-1 act -4.
Screening O=C(/C=C(\O)c1ccccc1)c1ccc([N+](=O)[O-])cc1 returned HePTP inhibitor -9.
O=C(NCCN1CCCCC1)c1cc2ccccc2o1 was read as HePTP inhibitor -9.
Screening Cc1ccc(S(=O)(=O)NCCCCCC(=O)N(C)C)cc1 returned M1 agonist -0.22, M1 antag -0.82, D1 mod -4.3*, RORA act -18, HePTP inhibitor -8 and SF-1 act 0.
Screening CCOc1ccc(N2C(=O)CC(N3CCN(C(=O)CN4CCCC4)CC3)C2=O)cc1 (stereo not given) returned M1 agonist -0.0029, M1 antag 0.63, RORA act 14, HePTP inhibitor 8 and SF-1 act 4.
COc1cccc(C2C(C#N)=C(N)Oc3cc(C)n(Cc4ccco4)c(=O)c32)c1 (stereo not given) was read as M1 agonist -0.92, M1 antag 0.37, D1 mod 0.4, RORA act -13, HePTP inhibitor 9 and SF-1 act 0.
For O=C(Nc1ccc2oc(-c3cccc(Cl)c3Cl)nc2c1)c1ccco1 the results were HePTP inhibitor 101*.
For COc1ccc(C(=O)ON=C2c3ccccc3-c3ccccc32)cc1[N+](=O)[O-] the results were HePTP inhibitor -6.
Screening O=C(NCC1COc2ccccc2O1)c1ccccc1 (stereo not given) returned M1 agonist 1.2, M1 antag 0.59, D1 mod -0.25, RORA act 70*, HePTP inhibitor 13 and SF-1 act 52*.
For O=C(CSc1ncn(-c2ccccc2)n1)Nc1ccc(Br)cn1 the results were M1 agonist -0.52, M1 antag 0.13, D1 mod 1.5, RORA act -15, HePTP inhibitor -1 and SF-1 act -4.
`CCCCn1c(SCc2nnc(-c3ccccc3)o2)nc2c1c(=O)n(C)c(=O)n2C` gave M1 agonist 3*, M1 antag -0.32, D1 mod 0.028, RORA act -6, HePTP inhibitor -4 and SF-1 act -6.
`O=C(NC1CCCCC1)NC1(C(=O)N2CCN3CCCC3C2)CCCCC1` (stereo not given) gave M1 agonist -0.025, M1 antag -0.78, D1 mod -3*, RORA act -23, HePTP inhibitor 7 and SF-1 act 4.
C=CCN1C(=O)/C(=C\c2cc(Cl)c(O)c(Cl)c2)C(=O)NC1=S was read as HePTP inhibitor 10.
For O=C(c1ccccc1I)N1CCN(c2ccc(F)cc2)CC1 the results were HePTP inhibitor -8.
For CCOC(=O)N1CCN(C(=O)CCCOc2ccccc2)CC1 the results were M1 agonist 0.91, M1 antag -0.12, D1 mod -0.67, RORA act 38, HePTP inhibitor 4 and SF-1 act 75*.
For Cc1noc(C)c1COC(=O)c1ccc2c(c1)OCCO2 the results were RORA act -4, HePTP inhibitor 8 and SF-1 act -10.
CCOc1ccc2cc(C#N)c(SCC(=O)N3CCOCC3)nc2c1 was read as M1 agonist 0.11, M1 antag 0.2, D1 mod 1.9, RORA act 56*, HePTP inhibitor 9 and SF-1 act 21.
Screening CCN(CC)c1ccc(C(=O)Nc2ccccc2F)cc1 returned HePTP inhibitor -6.
`Cn1c(=O)c2c(nc(CN3CCCCC3)n2CCc2ccccc2)n(C)c1=O` gave M1 agonist -0.06, M1 antag 0.41, D1 mod -0.62, RORA act 9, HePTP inhibitor -2 and SF-1 act 16.
For COC(=O)c1ccc(OC)c(CSc2nnc(COc3cccc(C)c3)o2)c1 the results were M1 agonist 0.31, M1 antag 0.14, D1 mod 0.13, RORA act -12, HePTP inhibitor -11 and SF-1 act 4.
